# Bioassay records (PubChem BioAssay)
# Sampled rows, rich in hits. Any-hit rate of the full collection: about 2.9%.
# MEKK3 PB1 HTS: raises or lowers MEK5 binding to the human MEKK3 PB1 domain; Q99759; bead-based flow cytometry, Alexa488-MEK5 binding to MEKK3; actives lie on both sides; 0 = blocked by unlabeled MEK5, 100 = vehicle; binding response (% of control), % at 10 µM; actives 1.4% (n = 290,000); AID 1529;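 active = binding response more than 3 SD above or below the average of its plate-row segment, actives on both sides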;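 note: Alexa488 bead fluorescence after subtracting the streptavidin-only scavenger bead signal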
# MEKK2wt PB1 HTS: raises or lowers MEK5 binding to wildtype human MEKK2 PB1 domain. binding response (% of control), % at 10 µM. bead flow cytometry, Alexa488-MEK5 binding to MEKK2 WT; actives lie on both sides. AID 1531. actives 1.1% (n = 290,000); in the data active = binding response below about 67% or above about 130%
# B2AR ag: agonists of human beta-2 adrenergic receptor inducing internalization | response, % (test concentration not listed) | Am2.2-beta2AR cells, FAP receptor internalization, flow cytometry | P07550 | actives 0.43% (n = 340,000);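 active = response above a set limit, near 3 SD of response in nonfluorescent compounds, cut at about 42% in these data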
# Target sequence (P07550 whole entry, looked up): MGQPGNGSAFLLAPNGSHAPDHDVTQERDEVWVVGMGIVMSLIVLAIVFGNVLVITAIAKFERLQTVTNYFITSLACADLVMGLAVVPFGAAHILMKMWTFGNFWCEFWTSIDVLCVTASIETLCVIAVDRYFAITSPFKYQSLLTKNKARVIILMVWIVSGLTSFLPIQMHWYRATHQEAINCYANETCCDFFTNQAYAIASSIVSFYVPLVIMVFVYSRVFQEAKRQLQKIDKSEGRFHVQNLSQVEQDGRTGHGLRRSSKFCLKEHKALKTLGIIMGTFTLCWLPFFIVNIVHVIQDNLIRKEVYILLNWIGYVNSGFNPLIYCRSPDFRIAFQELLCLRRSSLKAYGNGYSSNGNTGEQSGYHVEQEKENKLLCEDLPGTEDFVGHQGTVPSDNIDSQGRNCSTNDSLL
# MEKK2 mut-MEK5: signal of MEK5 binding to mutant human MEKK2 PB1 domain. bead flow cytometry, Alexa488-MEK5 binding to MEKK2 mutant. actives 0.35% (n = 290,000). percent response, % at 10 µM; in the data active = percent response above about 24%, passing the limit was not always enough
# ATG4B inhibitor: ATG4B (human) cysteine protease inhibition; Q9Y4P1; ATG4B cleavage of LC3-PLA2, NBD-HPC fluorescence, 1 h; inhibition, % at 8.33 µM; actives 0.51% (n = 340,000); AID 504462; in the data active = inhibition above about 40%
# Dynein cargo inh: dynein cargo transport inhibition; 3617.4 mouse cells, GR-EGFP nuclear translocation imaging; test concentration mostly 20 µM; stimulated with dexamethasone, 1 µM; hits give low values; z-score, hits read low; actives 0.47% (n = 220,000); AID 1381;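 active = plate z-score of nuclear minus cytoplasmic receptor signal below a set negative limit, without overly bright fluorescence or cell loss, cut at about -3.5 in these data, passing the limit was not always enough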;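 note: z-score of nuclear minus cytoplasmic ring GR-EGFP intensity difference per well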
#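 medium = tetracycline-free induction medium containing charcoal-stripped FBS | also added = 1.0 µM final dexamethasone stimulus | schedule = 48 h induction, 1 h compound, 30 min dex at 37 °C | technique = fixed, Hoechst-stained cells imaged at 10x for EGFP | measure = GR-EGFP nuclear translocation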
# Numbers stand for hits; – = inactive; · = no result shown; [ ] = dose if it differs, or a comment.
SMILES,MEKK3 PB1 HTS,MEKK2wt PB1 HTS,B2AR ag,MEKK2 mut-MEK5,ATG4B inhibitor,Dynein cargo inh
O=c1cc(-c2ccccc2Cl)oc2c([N+](=O)[O-])c(O)cc(O)c12,–,–,–,–,–,–
CCCCn1c(NS(=O)(=O)c2ccccc2)c(S(=O)(=O)c2ccc(C)cc2)c2nc3ccccc3nc21,–,–,–,–,75,–
Cc1ccc2nc(N(CCCN(C)C)C(=O)c3ccc(S(=O)(=O)N4CCCCCC4)cc3)sc2c1,–,171.0,–,28.0,–,·
CCCCOc1ccc(/C=C/C(=O)OCC(=O)N2CC(=O)Nc3ccccc32)cc1OCC,–,–,44.4,–,–,–
Oc1cccc(C(O)CNCc2ccc(OCc3ccc(Cl)cc3Cl)cc2)c1 (stereo unspecified),–,155,–,–,–,–
Cc1cccc(N2CCN(C(=O)CCCn3c(=O)[nH]c4ccsc4c3=O)CC2C)c1 (stereo unspecified),–,–,–,–,–,·
COc1ccc(-n2c(SCC(=O)Nc3cc(C)on3)nc3ccccc3c2=O)cc1Cl,–,·,–,83.0,–,–
O=C(COc1ccccc1)N=C1SC2CS(=O)(=O)CC2N1c1cccc(F)c1 (stereo unspecified),–,–,48,–,–,·
O=S(=O)(c1cccc2nonc12)N1CCCCC1,–,–,–,–,–,·
CCCCNc1c(-c2ccc(-c3ccc(OC)cc3)c(OC)c2)nc2ccccn12,·,·,46.4,·,–,·
CC(=O)Oc1ccc2c(c1)Oc1cc(OC(C)=O)ccc1C21OC(=O)c2ccccc21,–,–,–,–,–,-4.7
COc1cc(/C=C2\C(=N)N3N=C(S(C)(=O)=O)SC3=NC2=O)cc(OC)c1OCCOc1ccccc1C,–,–,–,–,77.2,·
CCOc1ccc(/C=C2\SC(=S)N(N3C(=O)C4CC4C3=O)C2=O)cc1 (stereo unspecified),–,–,84,–,–,–
COCC(C)n1c(C)cc(C(=O)COc2ccc(N(C)S(=O)(=O)c3ccc(NC(C)=O)cc3)cc2)c1C (stereo unspecified),·,·,–,·,–,·
O=C1c2cccc(O)c2C(=O)c2c(O)cccc21,–,–,·,–,·,–
CCCCn1c(-c2ccc(Cl)c(Cl)c2)nc2cc3[nH]c(=O)c(C(C)C)nc3cc21,–,–,–,–,–,·
Cc1ccc(S(=O)(=O)NC2=C(N3CCN(Cc4ccccc4)CC3)C(=O)c3ccccc3C2=O)cc1,·,·,53.1,·,–,–
CCc1ccc(CCC(=O)Nc2ncc(Cc3ccccc3Cl)s2)o1,163.0,–,–,–,–,–
N#C/C(=C/c1ccc(Br)o1)C(N)=S,–,–,·,–,·,-4.1
Cc1nc(NC(=O)c2ccccc2)sc1C1(C)CC(c2c(Cl)cccc2Cl)=NO1 (stereo unspecified),–,–,–,–,–,–
CCOc1ccccc1-c1c2cc(O)c(=O)cc-2oc2cc(O)c(O)cc12,137,166,–,51,–,–
CC(C)n1nccc1NC(=O)COC(=O)c1ccc(NC(N)=O)cc1,·,·,–,·,–,·
CC(C)C(NC(=O)C12CC3CC(CC(C3)C1)C2)C(=O)N/N=C/C1=C(N2CCOCC2)C(=C\c2ccc([N+](=O)[O-])cc2)/CC1 (stereo unspecified),–,-2.0,–,–,–,–
Cc1ccc(/C=C/C(=O)OCC(=O)Nc2cccc(S(=O)(=O)N(C)C)c2)o1,–,10.0,–,–,–,–
Cn1cc(CN2CCC(C(=O)Nc3cccc(-c4cccc(F)c4)c3)CC2)cn1,–,146.0,–,–,–,·
SMILES,MEKK3 PB1 HTS,MEKK2wt PB1 HTS,B2AR ag,MEKK2 mut-MEK5,ATG4B inhibitor,Dynein cargo inh
CCCN(CCC)c1ccc(/C=C/c2ccc3cc(OCC)ccc3n2)cc1,–,·,–,51,–,–
Cc1cc(C)c(C(=O)CC(=O)c2cccnc2)c(C)c1,·,·,–,·,–,·
O=C(CCc1ccccc1)Nc1ccnn1C1CCN(C/C=C/c2ccccc2)CC1,–,–,–,27.0,–,·
CCCc1nc(C)cc(N2CCN(c3ccccc3)CC2)n1,–,–,–,–,–,·
Cc1[nH]nc2c1C(c1ccc(OC(=O)c3ccco3)cc1)C(C#N)=C(N)O2 (stereo unspecified),–,–,–,–,54.2,–
O=C(CN1C(=O)/C(=C/c2ccco2)SC1=S)Nc1ccc(O)c(C(=O)O)c1,–,–,–,–,–,·
CN(C)c1oc(-c2ccccc2Cl)nc1C#N,·,·,–,·,–,–
COc1ccc(OC)c(NC(=O)Nc2cccnc2)c1,–,–,–,–,–,·
O=C(C[C@@H]1C/C=C\C[C@H](Cc2ccc(F)cc2)C(=O)OCCNC1=O)N[C@H](CO)Cc1ccccc1,·,·,–,·,–,·
COC(=O)C=C1CCC2C3CCC4=CC(=O)CCC4(C)C3C(=O)CC12C (stereo unspecified),·,·,94,·,–,·
CCOC(=O)CSc1ccc2ccccc2n1,–,–,–,–,–,–
N#CC(C#N)=C1C=CC=CN1/C(=C\c1ccccc1Cl)C(=O)c1ccccc1,–,–,105,–,–,-4.1
Cc1c(C(=O)NCc2ccccn2)sc2nc(-c3ccc(F)cc3)cn12,–,–,–,–,–,–
Cc1cccc(CCNC(=O)c2cc(S(=O)(=O)N3CCCCC3)c[nH]2)c1,–,–,–,–,–,·
COc1ccc2o/c(=N\O)c(C(=O)Nc3ccccc3OC)cc2c1,–,–,53.4,–,–,-4.15
Cc1ccc2nc(Cl)c(/C=C/C(=O)c3ccco3)cc2c1,–,–,–,–,–,–
CC1=NN(c2cccc(C(=O)O)c2)C(=O)/C1=C\C=C\c1ccco1,–,–,–,–,–,-4.6
CCOC(=O)N1CCN(C(=O)C2CCC(=O)N(CCCN3CCCC3=O)C2)CC1 (stereo unspecified),–,–,–,–,–,·
COc1cc(/C=C2\C(=N)N3N=C(C)SC3=NC2=O)cc(OC)c1OCCOc1ccccc1C,–,–,–,–,–,·
C=CC(=O)N1C/C(=C/c2ccc(F)cc2)C(=O)/C(=C\c2ccc(F)cc2)C1,·,·,48,·,–,·
COc1ccc(/C=C/C(=O)OCC(=O)N2CC(=O)Nc3ccccc32)cc1,–,–,–,–,–,–
CC1(C)Cc2c(sc(N)c2C#N)C(C)(C)N1,–,–,–,–,–,–
C=CCn1cc(CN2CCC(C(=O)Nc3cccc(-c4cccc(Cl)c4)c3)CC2)c(C)n1,–,157.0,–,–,–,·
COc1ccc2[nH]c3c4c(ccc3c2c1)C(=O)C=CC4=O,–,–,61,–,–,-5.2
COC1=CC(=O)C=C(OC)C1=O,·,·,53,·,–,·
CCC(=O)OCC(=O)[C@@]1(OC(=O)CC)[C@@H](C)C[C@H]2[C@@H]3CCC4=CC(=O)C=C[C@]4(C)[C@@]3(Cl)[C@@H](O)C[C@@]21C,·,·,–,·,–,·
Cc1c(C(=O)OCCOc2ccc(Br)cc2)sc(=S)n1C,–,–,–,–,–,–
